ChEMBL document CHEMBL1255475, “Mutant prevention concentrations of four carbapenems against gram-negative rods” (2010)
Values after ≈ are worked out from the molar mass of the structure shown.

Legend:
Type in all cases: functional
[1] = tested on: Escherichia coli; experiment: Antibacterial activity against beta-lactamase-positive ESBL-negative Escherichia coli E430 assessed as mutant prevention concentration after overnight incubation
Summary of the method: (§1)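 Overnight growth on blood trypticase soy agar (35°C, air) was resuspended in 0.9% saline and counted on drug-free Mueller-Hinton agar. […] Colonies were retested by agar dilution to confirm mutants. MPC was the lowest concentration preventing resistant-mutant growth.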

[2] = tested on: Escherichia coli; experiment: Antibacterial activity against beta-lactamase-positive ESBL-positive Escherichia coli E456 incubated up to 7 days by agar dilution method; settings: E456, 168 h
Summary of the method: (§2)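 MIC by CLSI agar dilution, with quality-control strains in each run. Beta-lactamase status was set by 30 μg cefazolin Kirby-Bauer disk diffusion. ESBL status was set by cefotaxime and ceftazidime disks (30 μg) with and without clavulanic acid (10 μg).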

[3] = tested on: Escherichia coli; experiment: Antibacterial activity against beta-lactamase-negative Escherichia coli E424 assessed as mutant prevention concentration after overnight incubation
[4] = tested on: Escherichia coli; experiment: Antibacterial activity against beta-lactamase-negative Escherichia coli E347 incubated up to 7 days by agar dilution method; settings: E347, 168 h
[5] = tested on: Escherichia coli; experiment: Antibacterial activity against beta-lactamase-negative Escherichia coli E409 assessed as mutant prevention concentration after overnight incubation
[6] = tested on: Klebsiella pneumoniae; experiment: Antibacterial activity against beta-lactamase-positive ESBL-positive Klebsiella pneumoniae E475 incubated up to 7 days by agar dilution method; settings: E475, 168 h
[7] = tested on: Klebsiella pneumoniae; experiment: Antibacterial activity against beta-lactamase-positive ESBL-negative Klebsiella pneumoniae E507 assessed as mutant prevention concentration after overnight incubation; summary of the method: as §1
[8] = tested on: Acinetobacter baumannii; experiment: Antibacterial activity against Acinetobacter baumannii A901 assessed as mutant prevention concentration after overnight incubation
[9] = tested on: Escherichia coli; experiment: Antibacterial activity against beta-lactamase-positive ESBL-positive Escherichia coli E446 assessed as mutant prevention concentration after overnight incubation; summary of the method: as §1
[10] = tested on: Escherichia coli; experiment: Antibacterial activity against beta-lactamase-positive ESBL-positive Escherichia coli E450 incubated up to 7 days by agar dilution method; settings: E450, 168 h; summary of the method: as §2
[11] = tested on: Klebsiella pneumoniae; experiment: Antibacterial activity against beta-lactamase-positive ESBL-negative Klebsiella pneumoniae E473 incubated up to 7 days by agar dilution method; settings: E473, 168 h
[12] = tested on: Pseudomonas aeruginosa; experiment: Antibacterial activity against Pseudomonas aeruginosa P369 assessed as mutant prevention concentration after overnight incubation
[13] = tested on: Escherichia coli; experiment: Antibacterial activity against beta-lactamase-negative Escherichia coli E345 assessed as mutant prevention concentration after overnight incubation
[14] = tested on: Acinetobacter baumannii; experiment: Antibacterial activity against Acinetobacter baumannii A891 assessed as mutant prevention concentration after overnight incubation
[15] = tested on: Klebsiella pneumoniae; experiment: Antibacterial activity against beta-lactamase-positive ESBL-positive Klebsiella pneumoniae E457 incubated up to 7 days by agar dilution method; settings: E457, 168 h; summary of the method: as §2
[16] = tested on: Pseudomonas aeruginosa; experiment: Antibacterial activity against Pseudomonas aeruginosa P326 assessed as mutant prevention concentration after overnight incubation
[17] = tested on: Klebsiella pneumoniae; experiment: Antibacterial activity against beta-lactamase-negative Klebsiella pneumoniae E360 assessed as mutant prevention concentration after overnight incubation
[18] = tested on: Escherichia coli; experiment: Antibacterial activity against beta-lactamase-positive ESBL-positive Escherichia coli E456 assessed as mutant prevention concentration after overnight incubation; summary of the method: as §1
[19] = tested on: Klebsiella pneumoniae; experiment: Antibacterial activity against beta-lactamase-positive ESBL-negative Klebsiella pneumoniae E472 incubated up to 7 days by agar dilution method; settings: E472, 168 h
[20] = tested on: Escherichia coli; experiment: Antibacterial activity against beta-lactamase-positive ESBL-positive Escherichia coli E459 assessed as mutant prevention concentration after overnight incubation; summary of the method: as §1
[21] = tested on: Escherichia coli; experiment: Antibacterial activity against beta-lactamase-positive ESBL-positive Escherichia coli E451 assessed as mutant prevention concentration after overnight incubation; summary of the method: as §1
[22] = tested on: Escherichia coli; experiment: Antibacterial activity against beta-lactamase-positive ESBL-positive Escherichia coli E452 incubated up to 7 days by agar dilution method; settings: E452, 168 h; summary of the method: as §2
[23] = tested on: Escherichia coli; experiment: Antibacterial activity against beta-lactamase-positive ESBL-positive Escherichia coli E452 assessed as mutant prevention concentration after overnight incubation; summary of the method: as §1
[24] = tested on: Escherichia coli; experiment: Antibacterial activity against beta-lactamase-negative Escherichia coli E347 assessed as mutant prevention concentration after overnight incubation
[25] = tested on: Acinetobacter baumannii; experiment: Antibacterial activity against Acinetobacter baumannii A912 assessed as mutant prevention concentration after overnight incubation
[26] = tested on: Escherichia coli; experiment: Antibacterial activity against beta-lactamase-positive ESBL-negative Escherichia coli E484 assessed as mutant prevention concentration after overnight incubation; summary of the method: as §1
[27] = tested on: Escherichia coli; experiment: Antibacterial activity against beta-lactamase-positive ESBL-positive Escherichia coli E458 incubated up to 7 days by agar dilution method; settings: E458, 168 h; summary of the method: as §2
[28] = tested on: Pseudomonas aeruginosa; experiment: Antibacterial activity against Pseudomonas aeruginosa P365 assessed as mutant prevention concentration after overnight incubation
[29] = tested on: Acinetobacter baumannii; experiment: Antibacterial activity against Acinetobacter baumannii A850 assessed as mutant prevention concentration after overnight incubation
[30] = tested on: Acinetobacter baumannii; experiment: Antibacterial activity against Acinetobacter baumannii A894 assessed as mutant prevention concentration after overnight incubation
[31] = tested on: Acinetobacter baumannii; experiment: Antibacterial activity against Acinetobacter baumannii A897 assessed as mutant prevention concentration after overnight incubation
[32] = tested on: Escherichia coli; experiment: Antibacterial activity against beta-lactamase-positive ESBL-negative Escherichia coli E437 incubated up to 7 days by agar dilution method; settings: E437, 168 h; summary of the method: as §2
[33] = tested on: Acinetobacter baumannii; experiment: Antibacterial activity against Acinetobacter baumannii A851 assessed as mutant prevention concentration after overnight incubation
[34] = tested on: Klebsiella pneumoniae; experiment: Antibacterial activity against beta-lactamase-positive ESBL-positive Klebsiella pneumoniae E453 assessed as mutant prevention concentration after overnight incubation; summary of the method: as §1
[35] = tested on: Acinetobacter baumannii; experiment: Antibacterial activity against Acinetobacter baumannii A884 assessed as mutant prevention concentration after overnight incubation
[36] = tested on: Pseudomonas aeruginosa; experiment: Antibacterial activity against Pseudomonas aeruginosa P370 assessed as mutant prevention concentration after overnight incubation
[37] = tested on: Klebsiella pneumoniae; experiment: Antibacterial activity against beta-lactamase-positive ESBL-negative Klebsiella pneumoniae E472 assessed as mutant prevention concentration after overnight incubation; summary of the method: as §1
[38] = tested on: Klebsiella pneumoniae; experiment: Antibacterial activity against beta-lactamase-positive ESBL-positive Klebsiella pneumoniae E457 assessed as mutant prevention concentration after overnight incubation; summary of the method: as §1
[39] = tested on: Pseudomonas aeruginosa; experiment: Antibacterial activity against Pseudomonas aeruginosa P349 assessed as mutant prevention concentration after overnight incubation
[40] = tested on: Klebsiella pneumoniae; experiment: Antibacterial activity against beta-lactamase-positive ESBL-negative Klebsiella pneumoniae E477 assessed as mutant prevention concentration after overnight incubation; summary of the method: as §1
[41] = tested on: Acinetobacter baumannii; experiment: Antibacterial activity against Acinetobacter baumannii A929 assessed as mutant prevention concentration after overnight incubation
[42] = tested on: Klebsiella pneumoniae; experiment: Antibacterial activity against beta-lactamase-negative Klebsiella pneumoniae E417 incubated up to 7 days by agar dilution method; settings: E417, 168 h; summary of the method: as §2
[43] = tested on: Pseudomonas aeruginosa; experiment: Antibacterial activity against Pseudomonas aeruginosa P337 assessed as mutant prevention concentration after overnight incubation
[44] = tested on: Escherichia coli; experiment: Antibacterial activity against beta-lactamase-positive ESBL-positive Escherichia coli E460 incubated up to 7 days by agar dilution method; settings: E460, 168 h; summary of the method: as §2
[45] = tested on: Klebsiella pneumoniae; experiment: Antibacterial activity against beta-lactamase-negative Klebsiella pneumoniae E417 assessed as mutant prevention concentration after overnight incubation
[46] = tested on: Escherichia coli; experiment: Antibacterial activity against beta-lactamase-positive ESBL-negative Escherichia coli E430 incubated up to 7 days by agar dilution method; settings: E430, 168 h; summary of the method: as §2
[47] = tested on: Acinetobacter baumannii; experiment: Antibacterial activity against Acinetobacter baumannii A931 assessed as mutant prevention concentration after overnight incubation

Work on `C[C@@H](O)[C@H]1C(=O)N2C(C(=O)O)=C(S[C@@H]3CN[C@H](C(=O)N(C)C)C3)[C@H](C)[C@H]12` [MEROPENEM] yielded an MPC [1] of 0.125 µg/mL, an MIC [2] of 0.03 µg/mL (≈ 0.0782 µM) and an MPC [3] of 0.06 µg/mL. For the same molecule, the MIC [4] was 0.03 µg/mL (≈ 0.0782 µM), the MPC [5] was 0.06 µg/mL and the MIC [6] was 4 µg/mL (≈ 10.4 µM). For the same molecule, the MPC [7] was >64 µg/mL, the MPC [8] was 8 µg/mL and the MPC [9] was 0.125 µg/mL. For the same molecule, the MIC [10] was 0.03 µg/mL (≈ 0.0782 µM), the MIC [11] was 2 µg/mL (≈ 5.22 µM) and the MPC [12] was >4 µg/mL. The MPC [13] was 0.06 µg/mL, the MPC [14] was 2 µg/mL and the MIC [15] was 0.06 µg/mL (≈ 0.156 µM). The MPC [16] was 64 µg/mL, the MPC [17] was 0.125 µg/mL and the MPC [18] was 0.125 µg/mL. For the same molecule, the MIC [19] was 4 µg/mL (≈ 10.4 µM), the MPC [20] was 0.125 µg/mL and the MPC [21] was 0.06 µg/mL. For the same molecule, the MIC [22] was 0.03 µg/mL (≈ 0.0782 µM), the MPC [23] was 0.06 µg/mL and the MPC [24] was 0.06 µg/mL. For the same molecule, the MPC [25] was 4 µg/mL, the MPC [26] was 16 µg/mL and the MIC [27] was 0.03 µg/mL (≈ 0.0782 µM). It also gave an MPC [28] of 8 µg/mL, an MPC [29] of 16 µg/mL and an MPC [30] of 2 µg/mL. The MPC [31] was 1 µg/mL, the MIC [32] was 0.06 µg/mL (≈ 0.156 µM) and the MPC [33] was 32 µg/mL. For the same molecule, the MPC [34] was 0.5 µg/mL, the MPC [35] was 8 µg/mL and the MPC [36] was >4 µg/mL. It also gave an MPC [37] of 32 µg/mL, an MPC [38] of 0.125 µg/mL and an MPC [39] of 16 µg/mL. For the same molecule, the MPC [40] was 8 µg/mL, the MPC [41] was 4 µg/mL and the MIC [42] was 0.06 µg/mL (≈ 0.156 µM). For the same molecule, the MPC [43] was 8 µg/mL, the MIC [44] was 0.03 µg/mL (≈ 0.0782 µM) and the MPC [45] was 0.06 µg/mL. For the same molecule, the MIC [46] was 0.03 µg/mL (≈ 0.0782 µM) and the MPC [47] was 4 µg/mL.
For `C[C@@H](O)[C@H]1C(=O)N2C(C(=O)O)=C(S[C@@H]3CN[C@H](CNS(N)(=O)=O)C3)[C@H](C)[C@H]12` [DORIPENEM], the MPC [1] was 0.125 µg/mL, the MIC [2] was 0.03 µg/mL (≈ 0.0713 µM) and the MPC [3] was 0.06 µg/mL. For the same molecule, the MIC [4] was 0.03 µg/mL (≈ 0.0713 µM), the MPC [5] was 0.125 µg/mL and the MIC [6] was 2 µg/mL (≈ 4.76 µM). For the same molecule, the MPC [7] was >64 µg/mL, the MPC [8] was 8 µg/mL and the MPC [9] was 0.125 µg/mL. For the same molecule, the MIC [10] was 0.03 µg/mL (≈ 0.0713 µM), the MIC [11] was 2 µg/mL (≈ 4.76 µM) and the MPC [12] was 2 µg/mL. The MPC [13] was 0.06 µg/mL, the MPC [14] was 2 µg/mL and the MIC [15] was 0.06 µg/mL (≈ 0.143 µM). The MPC [16] was 16 µg/mL, the MPC [17] was 0.125 µg/mL and the MPC [18] was 0.25 µg/mL. It also gave an MIC [19] of 2 µg/mL (≈ 4.76 µM), an MPC [20] of 0.125 µg/mL and an MPC [21] of 0.06 µg/mL. It also gave an MIC [22] of 0.03 µg/mL (≈ 0.0713 µM), an MPC [23] of 0.125 µg/mL and an MPC [24] of 0.06 µg/mL. For the same molecule, the MPC [25] was 8 µg/mL, the MPC [26] was 8 µg/mL and the MIC [27] was 0.03 µg/mL (≈ 0.0713 µM). The MPC [28] was 8 µg/mL, the MPC [29] was 8 µg/mL and the MPC [30] was 2 µg/mL. The MPC [31] was 1 µg/mL, the MIC [32] was 0.06 µg/mL (≈ 0.143 µM) and the MPC [33] was 16 µg/mL. It also gave an MPC [34] of 0.125 µg/mL, an MPC [35] of 4 µg/mL and an MPC [36] of 4 µg/mL. The MPC [37] was 64 µg/mL, the MPC [38] was 0.125 µg/mL and the MPC [39] was 8 µg/mL. For the same molecule, the MPC [40] was >64 µg/mL, the MPC [41] was 4 µg/mL and the MIC [42] was 0.06 µg/mL (≈ 0.143 µM). It also gave an MPC [43] of 8 µg/mL, an MIC [44] of 0.03 µg/mL (≈ 0.0713 µM) and an MPC [45] of 0.125 µg/mL. It also gave an MIC [46] of 0.03 µg/mL (≈ 0.0713 µM) and an MPC [47] of 2 µg/mL.
